Assay results from ChEMBL document CHEMBL4396895, “Identification and Optimization of Novel Cathepsin C Inhibitors Derived from EGFR Inhibitors” (J Med Chem, 2019).
Blank lines part the entries; values can stand above or below the molecule they belong to. Active and inactive are the calls of the source. The rule behind the calls is not given here.

What was measured:
Dipeptidyl peptidase 1 [1] = target: T1, Dipeptidyl peptidase 1 (Homo sapiens, UniProt P53634); test: Inhibition of CatL-activated recombinant human C-terminal His10-tagged cathepsin C (25 to 463 residues) expressed in mouse myeloma cells using Gly-Phe-AFC as substrate preincubated for 3 hrs followed by substrate addition and measured after 60 mins; type: cell-free
Outline: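 Activated rhCatC was diluted to 4.4 nM in 25 mM MES, 50 mM NaCl, 5 mM DTT, 0.01% Triton X-100, pH 6.0. It was preincubated with compound (added in 10% DMSO) for 3 h at RT. Gly-Phe-AFC was then added to 100 μM final and read as fluorescence after 60 min. IC50 came from a sigmoidal nonlinear fit; values are means of at least two experiments.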

Dipeptidyl peptidase 1 [2] = target: T1, Dipeptidyl peptidase 1; test: Inhibition of cathepsin C (unknown origin)
Outline: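 Enzyme preincubated with compound 3 h at RT. Gly-Phe-AFC added (100 μM final) and product fluorescence read after 60 min. IC50 from sigmoidal nonlinear regression, mean of at least two experiments.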

[3] = target: Epidermal growth factor receptor (Homo sapiens, UniProt P00533); test: Inhibition of EGFR (unknown origin) up to 10 uM using biotin-labelled peptide as substrate preincubated for 2 hrs followed by substrate addition and measured after 30 mins by HTRF FRET assay
Outline: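 EGFR WT was used at 0.1 nM final in 50 mM HEPES pH 7.0, 0.02% NaN3, 0.01% BSA, 0.1 mM orthovanadate, 10 mM MgCl2, 2.5 mM DTT, 6.25 nM SEB. It was preincubated with compound for 2 h. Biotin-peptide (1.4 μM) and ATP (20 μM) were then added for 30 min at RT. Read-out was HTRF/TR-FRET (Ex 320, Em 615/665 nm) with a sigmoidal curve fit.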

[4] = Intrinsic clearance in human liver microsomes assessed per mg protein measured after 60 mins in presence of NADPH by LC-MS/MS analysis; type: ADME, Microsome; details: read-out: CLH
[5] = Intrinsic clearance in rat liver microsomes assessed per mg protein measured after 60 mins in presence of NADPH by LC-MS/MS analysis; type: ADME, Microsome; details: read-out: CLH
Dipeptidyl peptidase 1 [6] = target: T1, Dipeptidyl peptidase 1; test: Inhibition of cathepsin C in human THP1 cells using H-Gly-Phe-AFC as substrate preincubated for 4 hrs followed by substrate addition and measured after 60 mins; type: cell-based
Outline: (§1)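 THP1 or U937 cells, grown in RPMI 1640 with 10% FBS, were seeded at 1.0 × 10^6/mL. They were preincubated with threefold serial dilutions of compound for 4 h at 37 °C. H-Gly-Phe-AFC was then added from a 100 μM solution and fluorescence was read after 60 min at 37 °C. Values are means of at least two experiments.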

Dipeptidyl peptidase 1 [7] = target: T1, Dipeptidyl peptidase 1; test: Inhibition of cathepsin C in human U937 cells using H-Gly-Phe-AFC as substrate preincubated for 4 hrs followed by substrate addition and measured after 60 mins; type: cell-based; outline: as §1
[8] = Intrinsic clearance in mouse liver microsomes assessed per mg protein measured after 60 mins in presence of NADPH by LC-MS/MS analysis; type: ADME, Microsome; details: read-out: CLH

SMILES: C=CC(=O)Nc1cccc(Oc2nc(Nc3ccc(N4CCN(C)CC4)cc3)ccc2Cl)c1
IC50 (Dipeptidyl peptidase 1 [1]): 483 nM

SMILES: C=CC(=O)Nc1cccc(Oc2nc(Nc3ccc(CCN)cc3)ccc2Cl)c1
IC50 (Dipeptidyl peptidase 1 [1]): 2050 nM

SMILES: C=CC(=O)Nc1cccc(Oc2nc(Nc3ccc(N4CCN(C)CC4)cc3OC)ncc2Cl)c1
IC50 (Dipeptidyl peptidase 1 [1]): 2100 nM | IC50 (Dipeptidyl peptidase 1 [2]): 2100 nM

SMILES: C=CC(=O)Nc1cc2c(Nc3ccc(F)c(Cl)c3)ncnc2cc1OCCCN1CCOCC1 [CANERTINIB]
IC50 (Dipeptidyl peptidase 1 [2]): 2700 nM

SMILES: C=CC(=O)Nc1cccc(Oc2nc(Nc3ccc(N4CCN(C)CC4)cc3OC)ccc2C#N)c1
IC50 (Dipeptidyl peptidase 1 [1]): 835 nM

SMILES: CN(C)C/C=C/C(=O)Nc1cc2c(Nc3ccc(F)c(Cl)c3)ncnc2cc1O[C@H]1CCOC1 [AFATINIB]
IC50 (Dipeptidyl peptidase 1 [2]): > 10000 nM

SMILES: C=CC(=O)Nc1cccc(Oc2nc(Nc3ccc(N4CCN(C)CC4)cc3OC)ccc2C(F)(F)F)c1
IC50 (Dipeptidyl peptidase 1 [1]): 1610 nM

SMILES: C=CC(=O)Nc1cccc(Oc2nc(Nc3ccc(N4CCN(CC5CC5)CC4)cc3)ccc2Cl)c1
IC50 (Dipeptidyl peptidase 1 [1]): 783 nM

The next lines start with the values.

IC50 (Dipeptidyl peptidase 1 [1]): > 10000 nM
SMILES: C=CC(=O)Nc1cccc(Oc2nc(Nc3ccc(N4CCN(C)CC4)cc3OC)ccc2N2CCCC2)c1C

IC50 (Dipeptidyl peptidase 1 [1]): 175 nM
SMILES: C=CC(=O)Nc1cccc(Oc2nc(Nc3ccc(N4CCN(C)CC4)cc3OC)ccc2N2CCCC2)c1

IC50 (Dipeptidyl peptidase 1 [1]): 135 nM
SMILES: C=CC(=O)Nc1cc(Oc2nc(Nc3ccc(N4CCN(C(C)=O)CC4)cc3OC)ccc2N2CCCCC2)ccc1C

inhibition [3]: inactive | microsomal CLint [4]: 4.9 µL/min/mg | microsomal CLint [5]: 9 µL/min/mg | IC50 (Dipeptidyl peptidase 1 [6]): 4.9 nM | IC50 (Dipeptidyl peptidase 1 [7]): 7.4 nM | IC50 (Dipeptidyl peptidase 1 [1]): 34.1 nM | microsomal CLint [8]: 6 µL/min/mg
SMILES: C=CC(=O)Nc1cc(Oc2nc(Nc3ccc(N4CCN(C)CC4)cc3OC)ccc2N2CCCC(O)C2)ccc1C (racemic)

inhibition [3]: inactive | IC50 (Dipeptidyl peptidase 1 [1]): 154 nM
SMILES: C=CC(=O)Nc1cc(Oc2nc(Nc3ccc(N4CCN(C)CC4)cc3OC)ccc2-c2ccccc2)ccc1C

microsomal CLint [4]: 5.2 µL/min/mg | microsomal CLint [5]: 15.1 µL/min/mg | IC50 (Dipeptidyl peptidase 1 [6]): 1.8 nM | IC50 (Dipeptidyl peptidase 1 [7]): 2.4 nM | IC50 (Dipeptidyl peptidase 1 [1]): 2.3 nM | microsomal CLint [8]: 15.4 µL/min/mg
SMILES: C=CC(=O)Nc1cc(Oc2nc(Nc3ccc(N4CCN(C)CC4)cc3OC)ccc2N2CCCCC2)ccc1C(F)(F)F

microsomal CLint [4]: 6 µL/min/mg | microsomal CLint [5]: 13 µL/min/mg | IC50 (Dipeptidyl peptidase 1 [6]): 6.5 nM | IC50 (Dipeptidyl peptidase 1 [7]): 10 nM | IC50 (Dipeptidyl peptidase 1 [1]): 28.6 nM | microsomal CLint [8]: 22 µL/min/mg
SMILES: C=CC(=O)Nc1cc(Oc2nc(Nc3ccc(N4CCN(C)CC4)nc3OC)ccc2N2CCCCC2)ccc1C

IC50 (Dipeptidyl peptidase 1 [1]): 221 nM
SMILES: C=CC(=O)Nc1cccc(Oc2nc(Nc3ccc(N4CCN(C)CC4)cc3OC)ccc2N2CCCCC2)c1

IC50 (Dipeptidyl peptidase 1 [1]): 271 nM
SMILES: C=CC(=O)Nc1cccc(Oc2nc(Nc3ccc(N4CCN(C)CC4)cc3OC)ccc2N2CCCCCC2)c1
